# Activity calls are given as the source filed them.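 The calls were made as follows: active = falling transferrin uptake with a fitted half-maximal potency at or below twice the top valid tested dose; inconclusive = flat fit with a 30 to 70% drop, or poor fit; inactive = the rest.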
# Experiment: transferrin endocytosis inhibition in mSR-BI cells, dose response, selectivity assay for SR-BI HDL uptake inhibitor project, imaging, Alexa594-transferrin, dry powder (AID 602134)
# How it was run: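 Material – mSR-BI cells · Buffer or medium – serum-free DMEM, 1% BSA · Reagent – Alexa-594 transferrin, 30 µg/mL · Schedule – transferrin uptake 30 min at 37 °C, stopped on ice · Detection – fluorescence imaging, Alexa-594 and DAPI · Read-out basis – normalized percent of cells with above-threshold perinuclear transferrin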
smiles,measurement,value
CC1CCC/C=C/C2CC(O)CC2C(O)/C=C\C(=O)O1 (stereo unspecified),outcome,inactive

# From PubChem BioAssay AID602134 (Broad Institute, 2011)
